Data as given in ChEMBL document CHEMBL1134290, “A novel anti-ischemic ATP-sensitive potassium channel (K(ATP)) opener without vasorelaxation: N-(6-aminobenzopyranyl)-N'-benzyl-N' '-cyanoguanidine analogue” (J Med Chem, 2001).

Key:
Rattus norvegicus [1] = test: Ratio of myocardial infarct zone to area at risk […] in ischemic myocardium damage rat model (Cardioprotective effect) at 0.3 mg/Kg; assay type: functional
In short: (§1)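 Male Sprague-Dawley rats (350-450 g), pentobarbital 75 mg/kg i.p., ventilated 60/min at 10 mL/kg, 37 °C. Vehicle or compound given via femoral vein over 30 min, with or without glibenclamide or 5-HD. Left coronary occlusion 45 min, reperfusion 90 min. Risk zone marked by Evans blue after reocclusion. LV slices stained with TTC at 37 °C, pH 7.4, 15 min. Infarct area summed, divided by AAR weight; n = 3 or more.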

Rattus norvegicus [2] = test: Ratio of myocardial infarct zone to area at risk (IZ/AAR) in ischemic myocardium damage rat model (Cardioprotective effect) at 0.3 mg/Kg; assay type: functional; in short: as §1
Rattus norvegicus [3] = species on record: Rattus norvegicus; test: (§2) Reduction rate of LDH release from neuronal cells injured by iron […]; assay type: functional
In short: (§3)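 Cortical neurons from E17-18 rat embryos, cultured 7-9 days at 37 °C, 5% CO2. Serum lowered to 0.2% in MEM. Pretreated 30 min with compound in DMSO (final ≤0.2%), then FeSO4 at 50 µM final for 24 h. LDH released into medium measured; reduction of LDH release taken relative to control. Four determinations averaged.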

Rattus norvegicus [4] = species on record: Rattus norvegicus; test: Inhibition of methoxamine-contracted rat aorta (Vasorelaxant potency); assay type: functional
In short: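 Rat aortic rings (Sprague-Dawley, 350-450 g; 3 mm rings, adipose removed) held in oxygenated modified Krebs-Henseleit PSS at 37 °C under 2 g resting tension, stabilised 1 h. Once methoxamine contraction reached a maintained maximum, compound added cumulatively at 1, 3, 10, 30 µM. Relaxation taken as change in maximal methoxamine constriction and plotted as concentration-relaxation curve.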

Rattus norvegicus [5] = test: Ratio of myocardial infarct zone to area at risk […] in ischemic myocardium damage rat model (Cardioprotective effect) at 0.1 mg/Kg; assay type: functional; in short: as §1
Rattus norvegicus [6] = test: Ratio of myocardial infarct zone to area at risk […] in ischemic myocardium damage rat model (Cardioprotective effect) at 1 mg/Kg; assay type: functional; in short: as §1
Rattus norvegicus [7] = test: Ratio of myocardial infarct zone to area at risk […] in ischemic myocardium damage rat model (Cardioprotective effect) in the presence of 5-HD (10 mg/kg); assay type: functional; in short: as §1
Rattus norvegicus [8] = test: Ratio of myocardial infarct zone to area at risk […] in ischemic myocardium damage rat model (Cardioprotective effect) in the presence of Gliben 1 mg/kg; assay type: functional; in short: as §1
Rattus norvegicus [9] = test: Ratio of myocardial infarct zone to area at risk (IZ/AAR) in ischemic myocardium damage rat model (Cardioprotective effect) in the presence of 5-HD (10 mg/kg); assay type: functional; in short: as §1
Rattus norvegicus [10] = test: Ratio of myocardial infarct zone to area at risk (IZ/AAR) in ischemic myocardium damage rat model (Cardioprotective effect) in the presence of Gliben 1 mg/kg; assay type: functional; in short: as §1
Rattus norvegicus [11] = test: Ratio of myocardial infarct zone to area at risk(IZ/AAR)in ischemic myocardium damage rat model (Cardioprotective effect) at 0.1 mg/kg; assay type: functional; in short: as §1
Rattus norvegicus [12] = test: Ratio of myocardial infarct zone to area at risk(IZ/AAR)in ischemic myocardium damage rat model (Cardioprotective effect) at 0.3 mg/kg; Not determined; assay type: functional; in short: as §1
Rattus norvegicus [13] = test: Ratio of myocardial infarct zone to area at risk(IZ/AAR)in ischemic myocardium damage rat model (Cardioprotective effect) at 1 mg/kg; Not determined; assay type: functional; in short: as §1
Rattus norvegicus [14] = species on record: Rattus norvegicus; test: as §2; assay type: functional, cell-based
Rattus norvegicus [15] = species on record: Rattus norvegicus; test: Reduction rate of LDH release from rat neuronal cells injured by iron […]; assay type: functional; in short: as §3

Row | Compound | Effect (Rattus norvegicus [1]) [%] | Effect (Rattus norvegicus [2]) [%] | inhibition at 30 µM (Rattus norvegicus [3]) [%] | also measured
1 | COC(OC)[C@]1(C)Oc2ccc([N+](=O)[O-])cc2[C@@H](/N=C(\NC#N)Nc2ccc(Cl)cc2)[C@@H]1O | 37 | 52 | 61 | IC50 (Rattus norvegicus [4]; Rattus norvegicus, Aorta): 17.5 µM
2 | COC(OC)[C@@]1(C)Oc2ccc([N+](=O)[O-])cc2C(N/C(=N/C#N)NCc2ccccc2)[C@H]1O (single isomer, unassigned) | 38 | 49 | – | IC50 (Rattus norvegicus [4]): 9.8 µM
3 | COC(OC)C1(C)Oc2ccc(N)cc2C(/N=C(\NC#N)NCc2ccccc2)[C@@H]1O (single isomer, unassigned) | 35 | 37 | – | Effect (Rattus norvegicus [5]): 34%; Effect (Rattus norvegicus [6]): 35%; Effect (Rattus norvegicus [7]): 35%; Effect (Rattus norvegicus [8]): 33%; Effect (Rattus norvegicus [9]): 46%; Effect (Rattus norvegicus [10]): 51%; Effect (Rattus norvegicus [11]): 42%; Effect (Rattus norvegicus [12]): 37%; Effect (Rattus norvegicus [13]): 34%; IC50 (Rattus norvegicus [14]): 2.2 µM
4 | COc1ccc(CN/C(=N/C2c3cc(N)ccc3OC(C)(C(OC)OC)[C@H]2O)NC#N)cc1 (single isomer, unassigned) | 37 | 42 | – | IC50 (Rattus norvegicus [14]): 4.1 µM
5 | CC1(C)Oc2ccc(C#N)cc2[C@@H](/N=C(\NC#N)Nc2ccc(Cl)cc2)[C@@H]1O | 39 | 39 | – | inhibition at 30 µM (Rattus norvegicus [15]): 20%; IC50 (Rattus norvegicus [4]; Rattus norvegicus, Aorta): 3.2 µM
6 | COC(OC)C1(C)Oc2ccc(NS(C)(=O)=O)cc2C(/N=C(\NC#N)NCc2ccccc2)[C@@H]1O (single isomer, unassigned) | 35 | 43 | 10 | –
7 | COC(OC)[C@]1(C)Oc2ccc(N)cc2[C@H](/N=C(\NC#N)NCc2ccccc2)[C@H]1O | 38 | 51 | – | IC50 (Rattus norvegicus [14]): 4.1 µM
8 | COC(OC)[C@]1(C)Oc2ccc([N+](=O)[O-])cc2[C@@H](/N=C(\NC#N)Nc2cccc(Cl)c2)[C@@H]1O | 47 | 40 | 70 | IC50 (Rattus norvegicus [4]; Rattus norvegicus, Aorta): 30.5 µM
9 | CC1(C)COC([C@]2(C)Oc3ccc(N)cc3[C@H](/N=C(\NC#N)NCc3ccccc3)[C@@H]2O)OC1 | 42 | 56 | 60 | –
10 | CC1(C2OCCO2)Oc2ccc(N)cc2C(/N=C(\NC#N)NCc2ccccc2)[C@@H]1O (single isomer, unassigned) | 32 | 52 | 3.6 | –
11 | COC(OC)C1(C)Oc2ccc([N+](=O)[O-])cc2C(/N=C(\NC#N)Nc2ccc(Cl)cc2)[C@@H]1O (single isomer, unassigned) | 46 | 46 | 58 | –
12 | COC(OC)[C@]1(C)Oc2ccc(N)cc2[C@@H](/N=C(\NC#N)NCc2ccccc2)[C@@H]1O | 39 | 46 | – | IC50 (Rattus norvegicus [14]): 8 µM
13 | COC(OC)[C@]1(C)Oc2ccc([N+](=O)[O-])cc2[C@@H](N/C(=N/C#N)NCc2ccccc2)[C@@H]1O | – | – | 37 | –
14 | COc1ccc(N/C(=N/[C@H]2c3cc([N+](=O)[O-])ccc3O[C@@](C)(C(OC)OC)[C@H]2O)NC#N)cc1 | 38 | 43 | 45 | –
15 | COC(OC)C1(C)Oc2ccc([N+](=O)[O-])cc2C(N/C(=N/C#N)NCc2ccccc2)[C@H]1O (single isomer, unassigned) | – | – | – | IC50 (Rattus norvegicus [4]; Rattus norvegicus, Aorta): 7.3 µM
16 | COC(OC)C1(C)Oc2ccc([N+](=O)[O-])cc2C(/N=C(\NC#N)NCc2ccccc2)[C@@H]1O (single isomer, unassigned) | 37 | 49 | 7 | –
17 | COC(OC)[C@]1(C)Oc2ccc(NC(C)=O)cc2[C@H](/N=C(\NC#N)NCc2ccccc2)[C@@H]1O | 41 | 45 | 25 | –
18 | COC(OC)[C@@]1(C)Oc2ccc(N)cc2[C@H](/N=C(\NC#N)NCc2ccccc2)[C@H]1O | 33 | 51 | – | IC50 (Rattus norvegicus [14]): 9.2 µM
